Measured values reported in ChEMBL document CHEMBL5230180, “A cationic amphiphilic peptide chaperone rescues Aβ42 aggregation and cytotoxicity” (RSC Med Chem, 2023).
The source made the active and inactive calls. The calls are words filed in the database; no cut-off is given here.

Experiments:
[1] = target: Amyloid-beta precursor protein (Homo sapiens) (UniProt P05067); test: Inhibition of amyloid beta 42 (unknown origin) aggregation assessed as half time for Abeta42 aggregation at Abeta42:compound concentration ratio of 1:1 by ThT fluorescence assay (reference value: 9.34 +/-0.25 hrs)
Sequence of Amyloid-beta precursor protein (Homo sapiens) (P05067 whole entry): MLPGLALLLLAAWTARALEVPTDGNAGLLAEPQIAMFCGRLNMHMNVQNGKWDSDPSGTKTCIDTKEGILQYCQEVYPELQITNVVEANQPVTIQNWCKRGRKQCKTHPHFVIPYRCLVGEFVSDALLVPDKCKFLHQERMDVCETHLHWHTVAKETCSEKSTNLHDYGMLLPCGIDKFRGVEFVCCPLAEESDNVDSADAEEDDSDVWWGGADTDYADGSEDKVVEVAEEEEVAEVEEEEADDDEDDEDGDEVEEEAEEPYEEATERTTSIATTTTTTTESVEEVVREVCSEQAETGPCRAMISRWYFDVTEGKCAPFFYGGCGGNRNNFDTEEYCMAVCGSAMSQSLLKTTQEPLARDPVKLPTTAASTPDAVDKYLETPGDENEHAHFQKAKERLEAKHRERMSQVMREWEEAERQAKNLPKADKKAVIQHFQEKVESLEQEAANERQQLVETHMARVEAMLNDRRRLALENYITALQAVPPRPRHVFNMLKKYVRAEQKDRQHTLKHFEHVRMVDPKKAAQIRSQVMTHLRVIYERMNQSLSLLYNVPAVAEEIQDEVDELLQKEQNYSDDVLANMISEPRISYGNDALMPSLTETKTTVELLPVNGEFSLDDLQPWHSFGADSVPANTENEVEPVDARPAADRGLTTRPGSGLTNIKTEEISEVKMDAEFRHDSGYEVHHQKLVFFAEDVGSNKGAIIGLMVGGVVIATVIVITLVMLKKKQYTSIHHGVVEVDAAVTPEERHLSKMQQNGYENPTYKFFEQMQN

SH-SY5Y [2] = test: Cytotoxicity against human SH-SY5Y cells assessed as reduction in cell viability at 30 uM incubated for 24 hrs by MTT assay; format: toxicity, cell-based
How it was run: (§1)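 SH-SY5Y neuronal cells exposed to peptide alone (1–30 μM) at 37 °C up to 24 h; viability by MTT conversion to formazan, compared with untreated control cells.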

[3] = target: Amyloid-beta precursor protein (Homo sapiens) (UniProt P05067); test: Inhibition of amyloid beta 42 (unknown origin) aggregation assessed as lag time for Abeta42 aggregation at Abeta42:compound concentration ratio of 1:1 by ThT fluorescence assay (reference value: 6.35 +/-0.32 hrs)
SH-SY5Y [4] = test: Protection against Abeta42-induced cytotoxicity in human SH-SY5Y cells assessed as increase in cell viability at Abeta42:compound concentration ratio of 1:1 incubated for 24 hrs by MTT assay; format: functional, cell-based
How it was run: (§2)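 SH-SY5Y cells given 10 μM soluble Aβ42 with peptide (1, 2, 3, 5, 10, 30 μM; 1:1 for comparison) at 37 °C up to 24 h; MTT formazan read-out relative to cells without peptide or Aβ42; IC50 from dose–response.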

[5] = target: Amyloid-beta precursor protein (Homo sapiens) (UniProt P05067); test: Inhibition of amyloid beta 42 (unknown origin) aggregation assessed as reduction in fluorescence intensity measured for 48 hrs by ThT fluorescence assay
How it was run: (§3)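 Soluble (pre-aggregation) Aβ42 at 25 μM with 20 μM ThT, incubated with peptide at 0.1–10 equivalents (2.5–250 μM) in 10 mM sodium phosphate, 150 mM NaCl, 1 mM EDTA, pH 7.4; time-dependent ThT fluorescence monitored, normalized to Aβ42 alone.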

[6] = target: Amyloid-beta precursor protein (Homo sapiens) (UniProt P05067); test: Inhibition of amyloid beta 42 (unknown origin) aggregation assessed as reduction in Abeta42 fibrillar network at 10 uM incubated for 48 hrs by AFM analysis
How it was run: (§4)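 10 μM soluble Aβ42 incubated at 37 °C for about 48 h alone or with peptide (1:1; 10 μM); fibril morphology imaged by HR-TEM and AFM.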

[7] = target: Amyloid-beta precursor protein (Homo sapiens) (UniProt P05067); test: Inhibition of amyloid beta 42 (unknown origin) aggregation assessed as fluorescence intensity at compound:Abeta42 concentration ratio of 0.5:1 measured for 48 hrs by ThT fluorescence assay; set-up: scale not given: the % may be the effect or the level left; how it was run: as §3
[8] = target: Amyloid-beta precursor protein (Homo sapiens) (UniProt P05067); test: Disruption of aggregated Amyloid beta 42 fibrils (unknown origin) assessed as reduction in fluorescence intensity at compound:Abeta42 concentration ratio of 1:1 treated with compound after 24 hrs of incubation of Abeta42 in solution by ThT fluorescence assay
How it was run: (§5)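 Aβ42 (25 μM) preincubated with 20 μM ThT at 37 °C; peptide added at 1:1 after 16 or 24 h, incubation continued and ThT fluorescence followed over time; buffer 10 mM sodium phosphate, 150 mM NaCl, 1 mM EDTA, pH 7.4.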

[9] = target: Amyloid-beta precursor protein (Homo sapiens) (UniProt P05067); test: Inhibition of amyloid beta 42 (unknown origin) aggregation assessed as aggregated particle size at equimolar concentration with Abeta42 incubated for 24 hrs by Dynamic light scattering based analysis (reference value: 800 nm)
How it was run: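 Dynamic light scattering of 10 μM Aβ42 with or without peptide after 24 h at 37 °C; frequency distribution of particle diameter.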

[10] = target: Amyloid-beta precursor protein (Homo sapiens) (UniProt P05067); test: Inhibition of amyloid beta 42 (unknown origin) aggregation assessed as reduction in fluorescence intensity at Abeta42:compound concentration ratio of 1:5 measured for 48 hrs by ThT fluorescence assay; how it was run: as §3
SH-SY5Y [11] = test: Protection against Abeta42-induced cytotoxicity in human SH-SY5Y cells assessed as increase in cell viability incubated for 24 hrs in presence of 10 uM Abeta42 by MTT assay; format: functional, cell-based; how it was run: as §2
[12] = Hemolytic activity against red blood cells (unknown origin) upto 250 uM; format: toxicity, cell-based; details: erythrocyte
How it was run: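 Red blood cells treated with a range of peptide concentrations up to 250 μM; haemolysis assessed.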

[13] = target: Amyloid-beta precursor protein (Homo sapiens) (UniProt P05067); test: Inhibition of 15N-labeled amyloid beta 42 (unknown origin) aggregation assessed as Abeta42 conformational reorganization by measuring changes in positions of Abeta42 cross-peaks at Abeta42:compound concentration ratio of 1:1 by 1H-15N HSQC NMR spectral analysis
[14] = target: Amyloid-beta precursor protein (Homo sapiens) (UniProt P05067); test: Inhibition of amyloid beta 42 (unknown origin) aggregation assessed as reduction in fluorescence intensity at Abeta42:compound concentration ratio of 1:10 measured for 48 hrs by ThT fluorescence assay; how it was run: as §3
[15] = target: Amyloid-beta precursor protein (Homo sapiens) (UniProt P05067); test: Inhibition of amyloid beta 42 (unknown origin) aggregation assessed as lag time for Abeta42 aggregation at Abeta42:compound concentration ratio of 1:0.5 by ThT fluorescence assay (reference value: 6.35 +/-0.32 hrs)
[16] = target: Amyloid-beta precursor protein (Homo sapiens) (UniProt P05067); test: Inhibition of amyloid beta 42 (unknown origin) aggregation assessed as decrease in absorbance at 450 nm at Abeta42:compound concentration ratio of 1:0.5 to 1:10 incubated for up to 24 hrs by ELISA
How it was run: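 Aβ42 in PBS preincubated 24 h with peptide (0.5–10 equivalents), then captured on oligomer-specific monoclonal antibody-coated wells; detection via biotinylated antibody, streptavidin-HRP and TMB, absorbance 450 nm; peptide-alone wells included.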

[17] = target: Amyloid-beta precursor protein (Homo sapiens) (UniProt P05067); test: Inhibition of amyloid beta 42 (unknown origin) aggregation assessed as fluorescence intensity at 0.3 equivalents measured for 48 hrs by ThT fluorescence assay; set-up: scale not given: the % may be the effect or the level left; details: dose 0.3 equiv; how it was run: as §3
[18] = target: Amyloid-beta precursor protein (Homo sapiens) (UniProt P05067); test: Inhibition of amyloid beta 42 (unknown origin) aggregation assessed as reduction in Abeta42 fibrillar network at compound:Abeta42 concentration ratio of 1:1 incubated for 48 hrs by HR-TEM analysis; how it was run: as §4
SH-SY5Y [19] = test: Cytotoxicity against human SH-SY5Y cells assessed as reduction in cell viability upto 30 uM incubated for 24 hrs by MTT assay; format: toxicity, cell-based; how it was run: as §1
[20] = target: Amyloid-beta precursor protein (Homo sapiens) (UniProt P05067); test: Inhibition of amyloid beta 42 (unknown origin) aggregation assessed as fluorescence intensity at 0.1 equivalents measured for 48 hrs by ThT fluorescence assay; set-up: scale not given: the % may be the effect or the level left; details: dose 0.1 equiv; how it was run: as §3
[21] = target: Amyloid-beta precursor protein (Homo sapiens) (UniProt P05067); test: Inhibition of amyloid beta 42 (unknown origin) aggregation assessed as fluorescence intensity at compound:Abeta42 concentration ratio of 1:1 measured for 48 hrs by ThT fluorescence assay; set-up: scale not given: the % may be the effect or the level left; how it was run: as §3
[22] = target: Amyloid-beta precursor protein (Homo sapiens) (UniProt P05067); test: Inhibition of amyloid beta 42 (unknown origin) aggregation assessed as reduction in fluorescence intensity at Abeta42:compound concentration ratio of 1:3 measured for 48 hrs by ThT fluorescence assay; how it was run: as §3
[23] = target: Amyloid-beta precursor protein (Homo sapiens) (UniProt P05067); test: Disruption of aggregated Amyloid beta 42 fibrils (unknown origin) assessed as reduction in fluorescence intensity at compound:Abeta42 concentration ratio of 1:1 treated with compound after 16 hrs of incubation of Abeta42 in solution by ThT fluorescence assay; how it was run: as §5
[24] = target: Amyloid-beta precursor protein (Homo sapiens) (UniProt P05067); test: Inhibition of amyloid beta 42 (unknown origin) aggregation assessed as reduction in fluorescence intensity at equimolar concentration with Abeta42 incubated for 48 hrs by ThT laser scanning confocal microscopy
[25] = target: Amyloid-beta precursor protein (Homo sapiens) (UniProt P05067); test: Inhibition of amyloid beta 42 (unknown origin) aggregation assessed as transformation of random coil structure to helical secondary structure with CD minima at 205 nm and 221 nm at Abeta42:compound concentration ratio of 1:1 incubated for 24 hrs by circular dichroism analysis
How it was run: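 CD spectra of 50 μM soluble Aβ42 in PBS at 0 h and after 24 h at room temperature, alone or with equimolar (50 μM) peptide; peptide alone also recorded.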

[26] = target: Amyloid-beta precursor protein (Homo sapiens) (UniProt P05067); test: Inhibition of amyloid beta 42 (unknown origin) aggregation assessed as half time for Abeta42 aggregation at Abeta42:compound concentration ratio of 1:0.5 by ThT fluorescence assay (reference value: 9.34 +/-0.25 hrs)

## Ac-KLAKLAKKLAKL-NH2
[1]
  T1/2: 9.59 h
SH-SY5Y [2]
  Activity: Non-Toxic
[3]
  TIME: 0.75 h
SH-SY5Y [4]
  Activity: Active
[5]
  inhibition: Dose-Dependent Effect

## CC(=O)N[C@@H](CCCCN)C(=O)N[C@@H](CC(C)C)C(=O)N[C@@H](C)C(=O)N[C@@H](CCCCN)C(=O)N[C@@H](CC(C)C)C(=O)N[C@@H](C)C(=O)N[C@@H](CCCCN)C(=O)N[C@@H](CCCCN)C(=O)N[C@@H](CC(C)C)C(=O)N[C@@H](C)C(=O)N[C@@H](CCCCN)C(=O)N[C@@H](CC(C)C)C(=O)N[C@@H](C)C(=O)N[C@@H](CCCCN)C(=O)N[C@@H](CC(C)C)C(N)=O
[6]
  inhibition: Active
[7]
  Activity: 20%
[8]
  Activity: Active
[9]
  Activity: 100 nm
[10]
  inhibition: Active
SH-SY5Y [11]
  IC50: 8.73 µM
[12]
  Activity: Non-Toxic
[13]
  Activity: Active
[14]
  inhibition: Active
[15]
  TIME: 1.8 h
[16]
  inhibition: Active
[17]
  Activity: 30%
[18]
  inhibition: Active
SH-SY5Y [19]
  Activity: Non-Toxic
[20]
  Activity: 40%
SH-SY5Y [4]
  Activity: Active
[21]
  Activity: < 3%
[22]
  inhibition: Active
[23]
  Activity: Active
[24]
  inhibition: Active
[25]
  inhibition: Active
[26]
  T1/2: 6.09 h

## Ac-ALAALALALAALAAL-NH2
[5]
  inhibition: inactive

## Ac-KLAKLAKL-NH2
[1]
  T1/2: 8.22 h
SH-SY5Y [2]
  Activity: Non-Toxic
[3]
  TIME: 2.14 h
SH-SY5Y [4]
  Activity: Active
[5]
  inhibition: Dose-Dependent Effect
